TAAR1 antag – antagonists of human TAAR1 | Q96RJ0 | CHO RD-HGA16 TAAR1, Fluo-8 calcium fluorescence, antagonist | inhibition, % at 3 µM | 360,000 tested, 1.5% active;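 active means inhibition above a per-plate cutoff, the mean inhibition of test compounds on that plate plus 3 SD, cut at about 49% in these data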;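 further: 0% = DMSO plus EC80 beta-PEA response and 100% = DMSO alone without agonist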
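Assay system: RD-HGA16 CHO cells with stable hTAAR1 and Gα16 / Reagent: EC80 β-phenethylamine stimulus / Doses: 3 µM, single point / Timing: dye loading 75 min at 37 °C, then 30 min room temperature / Measured by: Fluo-8 intracellular calcium dye fluorescence, real-time kinetic reads / Controls: vehicle wells and EC80 agonist wells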
CHO parental Ca – counter-screen for OX1R antagonists: effect in parental CHO cells; parental CHO-K1, ATP-induced calcium, Fluo-8 fluorescence; inhibition, % at 5.6 µM; 330,000 tested, 0.63% active;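 active means inhibition above that plate's mean sample inhibition plus 3 SD, cut at about 26% in these data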;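 further: 0% = ATP-challenged DMSO wells and 100% = DMSO wells without ATP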
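Assay system: parental CHO cells; Read-out basis: percent inhibition of ATP-evoked calcium rise, normalized to controls; Benchmarks: ATP and no-ATP DMSO wells; Compound dosing: single nominal dose of 5.6 µM per compound; Signal: Fluo-8 calcium dye fluorescence; Also added: ATP as calcium-mobilizing challenge; Repeats: singlicate.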
OX1R antag-1 – antagonists of human orexin 1 receptor; 330,000 tested, 0.43% active; inhibition, % at 5 µM; O43613; CHO/OX1R cells, Fluo-8 calcium fluorescence, orexin A; AID 434989;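 active means inhibition above its plate's threshold, mean inhibition of all tested compounds on the plate plus 3 SD, cut at about 37% in these data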;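 further: 0% = orexin A challenge wells and 100% = SB-334867-A antagonist wells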
OX1R antag-2 – blocks the human orexin 1 receptor | OX1R-expressing cells, FRET antagonist read-out | inhibition, % at 6.6 µM | 330,000 tested, 1.8% active; in the data active means inhibition mostly above about 38%, no sharp cut-off; inactive means mostly below about 40%;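 further: 0% = agonist challenge alone and 100% = reference antagonist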
GPR7 antagonist – human neuropeptides B/W receptor 1 antagonism. GPR7-expressing cells, fluorescence antagonist assay. inhibition, % at 4.4 µM. 290,000 tested, 1.1% active; in the data active means inhibition above about 16%, passing the limit was not always enough;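 further: cells stimulated with the agonist NPW; 0% = agonist with vehicle and 100% = vehicle without agonist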
Target sequence (P48145 whole entry, looked up): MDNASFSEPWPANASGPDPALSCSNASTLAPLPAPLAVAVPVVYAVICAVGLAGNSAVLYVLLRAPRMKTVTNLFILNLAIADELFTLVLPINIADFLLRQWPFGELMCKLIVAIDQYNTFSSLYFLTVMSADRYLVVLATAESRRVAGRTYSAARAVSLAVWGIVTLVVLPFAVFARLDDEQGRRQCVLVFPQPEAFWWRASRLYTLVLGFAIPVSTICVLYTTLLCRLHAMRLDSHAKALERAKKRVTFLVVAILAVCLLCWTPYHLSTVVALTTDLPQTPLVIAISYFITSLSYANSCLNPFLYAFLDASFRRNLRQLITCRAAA
TAAR1 ag – agonists of human TAAR1 | 360,000 tested, 0.99% active | activation, % at 3 µM | Q96RJ0 | CHO RD-HGA16 TAAR1, Fluo-8 calcium fluorescence; vehicle wells 0%, saturating PEA agonist 100% | AID 624467;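 active means activation above the mean activation of all test compounds in the run plus 3 SD, cut at about 38% in these data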
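Test system: RD-HGA16 (CHO) cells co-expressing Gα16 and hTAAR1 / Benchmarks: DMSO vehicle as 0%, PEA at EC100 as 100% / Repeats: no replicates (n 1) / Measure: % activation from peak over basal fluorescence ratio, DMSO-to-PEA scaled / Timing: 17-24 h plating, Fluo-8 75 min 37 °C, 30 min RT / Technique: kinetic Fluo-8 calcium fluorescence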
OX1R Ca confirm – OX1R (human) antagonism, confirmed; shares compounds with OX1R antag-1; CHO/OX1R cells, orexin A calcium Fluo-8 fluorescence; inhibition, % at 5 µM; 1,100 tested, 38% active; AID 492963; in the data active means inhibition above about 29%;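 further: 0% = agonist challenge alone and 100% = reference antagonist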
CHO Ca triplic – counter-screen: parental CHO calcium response change, triplicate; 1,100 tested, 9.3% active; shares compounds with OX1R antag-1; parental CHO-K1, ATP-induced calcium, Fluo-8 fluorescence; inhibition, % at 5.6 µM;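 active means inhibition above a per-plate limit, the mean inhibition of that plate's test compounds plus 3 SD, cut at about 25% in these data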;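 further: 0% = ATP challenge with DMSO and 100% = DMSO without ATP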
* marks the source's active call; other numbers are inactive results; x = no result given. This is a sample that favours compounds with a hit; in the whole collection about 4.6% have one here.

SMILES	TAAR1 antag	CHO parental Ca	OX1R antag-1	OX1R antag-2	GPR7 antagonist	TAAR1 ag	OX1R Ca confirm	CHO Ca triplic
CC1=C(C(=O)OCC(C)C)C23C(=O)c4ccccc4C2(O1)OC(N)=C3C#N (configuration not stated)	-4.8	-10.8	-20.9	12.6	-7.4	2.1	x	x
CCOc1ccc(CCN2C(=O)C(=O)N([C@@H](Cc3ccccc3)CN3CCC[C@H]3CN3C(=O)C(=O)NC[C@@H]3CC(C)C)C[C@@H]2Cc2ccc(O)cc2)cc1	-2.6	x	x	x	x	0.2	x	x
COc1ccc(-c2nc(NC3=NCCCCC3)sc2C)cc1	-4.3	-18.9	54.8*	13.8	-6.6	5.8	20.3	-2.8
CCCCCCCCNc1ncnc2ccccc12	x	-2.8	89.9*	35.9	8.4	x	15.7	84.7*
Cc1cc(OCC(=O)N(C)C2CCCCC2)cc(C)c1Cl	-28.7	8.7	25.6	37.4	-1.4	18.2	14.4	-5.0
COc1ccc2c(c1)Cc1cc(NC(=O)c3ccccc3-c3ccccc3C(=O)O)ccc1-2	-22.1	x	x	x	x	11.3	x	x
CCOC(=O)[C@]12CCC=C1N(Cc1cccc3ccccc13)C(=O)[C@H](CC(=O)NCCC(C)C)C2	-6.1	x	x	x	x	-2.0	x	x
Cc1cc(C)c2c(=O)n(CC(=O)N3CCC(Cc4ccccc4)CC3)sc2n1	x	x	x	x	-1.4	x	x	x
COc1ccccc1-c1csc(C(NC(C)=O)c2ccccc2)n1 (configuration not stated)	-5.5	x	x	x	x	0.6	x	x
CN1C(=O)CON=C1c1cccc2ccccc12	-8.7	x	x	x	x	1.2	x	x
CN(C)c1cccc(NC(=O)C2Cc3c(-c4ccc(Cl)cc4)ccnc3O2)c1 (configuration not stated)	-5.3	x	x	x	x	-0.3	x	x
O=C(NC(=S)Nc1ccccc1N1CCCC1)c1ccco1	-9.0	-16.7	-55.6	16.2	-0.2	6.2	x	x
Cc1csc2c(N3CCN(C(=S)Nc4ccc(C(F)(F)F)cc4)CC3)ncnc12	38.1	9.8	37.1	25.3	-1.4	46.8*	22.5	64.3*
Cc1cc(C)cc(N(CC(=O)Nc2ccc(-c3nc4ccc(C)cc4s3)cc2)S(C)(=O)=O)c1	16.4	-8.3	36.6*	-3.8	2.6	-0.9	-3.5	-0.4
CC(C)(C)NC(=O)COC(=O)c1ccc(NC(=O)CC#N)cc1	-2.8	1.4	26.6	6.2	-23.0	6.8	4.8	-4.5
CCOC(=O)c1c(C)[nH]c(C)c1S(=O)(=O)NCc1ccc(OCC)cc1	4.2	-18.1	-23.6	16.4	-14.9	0.0	x	x
O=C(Nc1ccccc1)OCCNC(=O)c1cccc(Br)c1	-1.9	6.1	-13.4	6.5	7.4	5.6	x	x
C/C(=N\Nc1ccc([N+](=O)[O-])cc1)c1cccc(N)c1	16.9	-7.5	-17.4	16.7	4.6	17.7	x	x
Cc1cccc(NC(=S)NCC(C)CSc2ccc(Cl)cc2)c1 (configuration not stated)	14.9	24.0	34.0	21.1	-10.4	8.5	-4.8	-4.8
O=C1Cc2cccc(=O)c(O)c2C(=O)O1	-14.0	x	x	x	x	1.7	x	x
CCN(CC)S(=O)(=O)c1cccc(C(=O)/C=C2/N(C)c3ccccc3C2(C)C)c1	58.9*	13.3	27.2	26.7	-5.8	0.8	-0.3	7.6
Nc1ccc2c(c1)C(=O)c1cc([N+](=O)[O-])ccc1-2	-4.0	x	x	x	x	-0.8	x	x
CC(=O)Nc1ccc(C2=NNC(=Nc3cccc(S(=O)(=O)N(C)C)c3)SC2)cc1	x	-8.6	34.2*	14.4	0.0	x	38.0*	-2.7
CC(=O)Oc1ccc(N2C(=O)c3cccc4c([N+](=O)[O-])ccc(c34)C2=O)cc1	10.1	25.0	43.8*	29.6	19.5	1.7	34.6*	28.8*
